From ChEMBL document CHEMBL1156929, “Synthesis, biological evaluation, and molecular modeling of 1-benzyl-1H-imidazoles as selective inhibitors of aldosterone synthase (CYP11B2)” (J Med Chem, 2010)

How the values were obtained:
[1] = molecular target: T1, Cytochrome P450 11B2, mitochondrial (Homo sapiens, UniProt P19099); assay: Inhibition of human CYP11B2 expressed in chinese hamster V79 cells; format: cell-based
T1 sequence (P19099 whole entry): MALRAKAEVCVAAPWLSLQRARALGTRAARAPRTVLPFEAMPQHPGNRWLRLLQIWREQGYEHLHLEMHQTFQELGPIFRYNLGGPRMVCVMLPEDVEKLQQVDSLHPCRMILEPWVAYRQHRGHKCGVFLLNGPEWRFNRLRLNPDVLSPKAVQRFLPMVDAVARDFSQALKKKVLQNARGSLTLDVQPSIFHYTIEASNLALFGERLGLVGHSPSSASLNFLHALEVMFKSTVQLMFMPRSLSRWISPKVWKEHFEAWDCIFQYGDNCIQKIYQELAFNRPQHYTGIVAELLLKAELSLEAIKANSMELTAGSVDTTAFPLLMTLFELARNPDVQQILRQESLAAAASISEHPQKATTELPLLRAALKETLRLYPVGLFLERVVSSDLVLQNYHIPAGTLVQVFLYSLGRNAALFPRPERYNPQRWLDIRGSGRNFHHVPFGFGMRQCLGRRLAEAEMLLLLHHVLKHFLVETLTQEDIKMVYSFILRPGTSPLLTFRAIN
Method in brief: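 Confluent V79 cells stably overexpressing human CYP11B2, 37 °C, 5% CO2. […] Steroids were extracted from medium with diethylether at pH 10.5 and quantified by HPLC (UV 243 nm) using peak-area ratios to methylprednisolone internal standard. IC50 from at least five concentrations, fitted to vi = v0/(1+I/IC50).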

[2] = molecular target: T2, Cytochrome P450 11B1, mitochondrial (Homo sapiens, UniProt P15538); assay: Inhibition of human CYP11B1 expressed in chinese hamster V79 cells; format: cell-based
T2 sequence (P15538 whole entry): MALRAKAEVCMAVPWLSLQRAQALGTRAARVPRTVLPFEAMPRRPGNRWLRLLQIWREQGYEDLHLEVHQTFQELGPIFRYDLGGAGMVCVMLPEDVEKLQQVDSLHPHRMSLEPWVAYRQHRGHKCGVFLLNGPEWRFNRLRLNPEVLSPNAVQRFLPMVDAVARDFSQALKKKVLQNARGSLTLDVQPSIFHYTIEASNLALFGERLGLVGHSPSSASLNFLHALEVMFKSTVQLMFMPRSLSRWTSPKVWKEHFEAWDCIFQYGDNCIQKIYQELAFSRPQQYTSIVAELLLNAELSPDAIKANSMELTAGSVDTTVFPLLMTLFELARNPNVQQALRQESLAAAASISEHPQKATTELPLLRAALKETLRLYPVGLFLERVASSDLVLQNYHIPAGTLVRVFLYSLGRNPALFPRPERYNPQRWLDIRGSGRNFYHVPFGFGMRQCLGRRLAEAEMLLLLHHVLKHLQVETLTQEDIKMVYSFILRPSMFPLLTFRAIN

Question: For `Cc1cncn1Cc1ccc(C#N)cc1`, which IC50 ([1]; read-out: IC50) is on record?
Answer: 0.012 µM

Question: `N#Cc1cccc(Cn2ccnc2)c1` was tested. Which IC50 [1] did it give?
Answer: > 1 µM

Question: What about the IC50 ([1]; read-out: IC50) of the same compound?
Answer: > 1 µM

Question: What about the IC50 ([2]; read-out: IC50) of the same compound?
Answer: > 1 µM

Question: What does the source list for `Brc1ccc(Cn2ccnc2)cc1`?
Answer: IC50 ([1]; read-out: IC50): 0.479 µM; IC50 ([2]; read-out: IC50): 0.211 µM

Question: With `N#Cc1ccc(Cn2ccnc2)cc1` as the compound, how does the IC50 ([1]; read-out: IC50) read?
Answer: 0.372 µM

Question: What about the IC50 ([2]; read-out: IC50) of the same compound?
Answer: 0.368 µM

Question: How did the IC50 ([1]; read-out: IC50) turn out when `Fc1ccc(Cn2ccnc2)cc1` was run?
Answer: 0.33 µM

Question: And the IC50 ([2]; read-out: IC50)?
Answer: 0.494 µM

Question: `Clc1ccc(Cn2ccnc2)cc1` was tested. Which IC50 [1] did it give?
Answer: > 1 µM

Question: What about the IC50 ([1]; read-out: IC50) of the same compound?
Answer: > 1 µM

Question: What about the IC50 ([2]; read-out: IC50) of the same compound?
Answer: > 1 µM

Question: Which results are given for `c1ccc(Cn2cncc2-c2ccccc2)cc1`?
Answer: IC50 ([1]; read-out: IC50): 0.011 µM; IC50 ([2]; read-out: IC50): 0.0048 µM

Question: What does the source list for `OCc1ccc(Cn2ccnc2)cc1`?
Answer: IC50 [1]: > 1 µM; IC50 ([1]; read-out: IC50): > 1 µM; IC50 ([2]; read-out: IC50): 0.695 µM

Question: With `OCCCc1cncn1Cc1ccc(F)cc1` as the compound, how does the IC50 ([1]; read-out: IC50) read?
Answer: 0.016 µM

Question: What does the source list for `COc1ccc(Cn2cncc2-c2ccccc2)cc1`?
Answer: IC50 ([1]; read-out: IC50): 0.014 µM; IC50 ([2]; read-out: IC50): 0.011 µM

Question: How did the IC50 ([1]; read-out: IC50) turn out when `COC(=O)c1cncn1Cc1ccc(C#N)cc1` was run?
Answer: 0.007 µM

Question: `Clc1ccc(Cn2cncc2-c2ccccc2)cc1` was tested. Which IC50 ([1]; read-out: IC50) did it give?
Answer: 0.0058 µM

Question: And the IC50 ([2]; read-out: IC50)?
Answer: 0.025 µM

Question: For `Brc1ccc(Cn2cncc2-c2ccccc2)cc1`, which IC50 ([1]; read-out: IC50) is on record?
Answer: 0.0051 µM

Question: What about the IC50 ([2]; read-out: IC50) of the same compound?
Answer: 0.007 µM

Question: What does the source list for `OCc1cccc(Cn2ccnc2)c1`?
Answer: IC50 ([1]; read-out: IC50): 1.17 µM; IC50 ([2]; read-out: IC50): 0.206 µM

Question: What does the source list for `Nc1cccc(Cn2ccnc2)c1`?
Answer: IC50 ([1]; read-out: IC50): 0.6 µM; IC50 ([2]; read-out: IC50): 0.39 µM

Question: Which IC50 ([1]; read-out: IC50) does the source give for `COc1ccc(Cn2cncc2CCCO)cc1` here?
Answer: 0.059 µM

Question: With `N#Cc1ccc(Cn2cncc2-c2ccccc2)cc1` as the compound, how does the IC50 ([2]; read-out: IC50) read?
Answer: 0.028 µM

Question: Which results are given for `Nc1ccc(Cn2ccnc2)cc1`?
Answer: IC50 [1]: > 1 µM; IC50 ([1]; read-out: IC50): > 1 µM; IC50 ([2]; read-out: IC50): 0.236 µM

Question: Which results are given for `Fc1cccc(Cn2ccnc2)c1`?
Answer: IC50 ([1]; read-out: IC50): 0.815 µM; IC50 ([2]; read-out: IC50): 0.206 µM

Question: Which IC50 ([1]; read-out: IC50) does the source give for `Brc1cccc(Cn2ccnc2)c1` here?
Answer: 0.365 µM

Question: What about the IC50 ([2]; read-out: IC50) of the same compound?
Answer: 0.143 µM

Question: Which results are given for `N#Cc1ccc(Cn2cncc2CCCO)cc1`?
Answer: IC50 ([1]; read-out: IC50): 0.013 µM; IC50 ([2]; read-out: IC50): 0.048 µM

Question: Which IC50 ([1]; read-out: IC50) does the source give for `OCCCc1cncn1Cc1ccc(Cl)cc1` here?
Answer: 0.055 µM

Question: What about the IC50 ([2]; read-out: IC50) of the same compound?
Answer: 0.044 µM

Question: `N#Cc1ccc(Cn2cncc2-c2cccc(F)c2)cc1` was tested. Which IC50 ([2]; read-out: pIC50 (converted)) did it give?
Answer: 0.0324 µM

Question: `N#Cc1ccc(Cn2cncc2-c2ccc(F)cc2)cc1` was tested. Which IC50 ([1]; read-out: IC50) did it give?
Answer: 0.025 µM

Question: What about the IC50 ([2]; read-out: IC50) of the same compound?
Answer: 0.027 µM

Question: With `OCCCc1cncn1Cc1ccc(Br)cc1` as the compound, how does the IC50 ([1]; read-out: IC50) read?
Answer: 0.0062 µM

Question: And the IC50 ([2]; read-out: IC50)?
Answer: 0.018 µM

Question: What does the source list for `N#Cc1ccc(Cn2cncc2Br)cc1`?
Answer: IC50 ([1]; read-out: IC50): 0.023 µM; IC50 ([2]; read-out: IC50): 0.073 µM

Question: What does the source list for `N#Cc1ccc(Cn2cncc2CO)cc1`?
Answer: IC50 ([1]; read-out: IC50): 0.029 µM; IC50 ([2]; read-out: pIC50 (converted)): 0.282 µM

Question: How did the IC50 ([1]; read-out: IC50) turn out when `N#Cc1ccc(Cn2cncc2-c2ccncc2)cc1` was run?
Answer: 0.407 µM

Question: And the IC50 ([2]; read-out: IC50)?
Answer: 0.307 µM

Question: `N#Cc1ccc(Cn2cncc2-c2ccccc2F)cc1` was tested. Which IC50 ([1]; read-out: IC50) did it give?
Answer: 0.0023 µM

Question: What about the IC50 ([2]; read-out: IC50) of the same compound?
Answer: 0.02 µM

Question: `COC(=O)CCc1cncn1Cc1ccc(F)cc1` was tested. Which IC50 ([1]; read-out: IC50) did it give?
Answer: 0.05 µM

Question: What about the IC50 ([2]; read-out: IC50) of the same compound?
Answer: 0.104 µM

Question: Which IC50 ([1]; read-out: IC50) does the source give for `COC(=O)CCc1cncn1Cc1ccc(Cl)cc1` here?
Answer: 0.177 µM

Question: What about the IC50 ([2]; read-out: IC50) of the same compound?
Answer: 0.123 µM

Question: How did the IC50 ([1]; read-out: IC50) turn out when `COC(=O)CCc1cncn1Cc1ccc(OC)cc1` was run?
Answer: 0.121 µM

Question: What about the IC50 ([2]; read-out: IC50) of the same compound?
Answer: 0.111 µM

Question: Which results are given for `Cc1ccc(-c2cncn2Cc2ccc(C#N)cc2)cc1`?
Answer: IC50 ([1]; read-out: IC50): 0.117 µM; IC50 ([2]; read-out: IC50): 0.13 µM

Question: For `Cc1cccc(-c2cncn2Cc2ccc(C#N)cc2)c1`, which IC50 ([1]; read-out: IC50) is on record?
Answer: 0.0052 µM

Question: What about the IC50 ([2]; read-out: IC50) of the same compound?
Answer: 0.0062 µM

Question: What does the source list for `COC(=O)CCc1cncn1Cc1ccccc1`?
Answer: IC50 ([1]; read-out: IC50): 0.193 µM; IC50 ([2]; read-out: IC50): 0.326 µM

Question: For `Clc1cccc(Cn2ccnc2)c1`, which IC50 ([1]; read-out: IC50) is on record?
Answer: 0.457 µM

Question: What about the IC50 ([2]; read-out: IC50) of the same compound?
Answer: 0.151 µM

Question: How did the IC50 ([1]; read-out: IC50) turn out when `Fc1ccc(Cn2cncc2-c2ccccc2)cc1` was run?
Answer: 0.011 µM

Question: And the IC50 ([2]; read-out: IC50)?
Answer: 0.016 µM

Question: With `Cc1ccccc1-c1cncn1Cc1ccc(C#N)cc1` as the compound, how does the IC50 ([1]; read-out: IC50) read?
Answer: 0.0037 µM

Question: And the IC50 ([2]; read-out: IC50)?
Answer: 0.0057 µM

Question: What does the source list for `OCCCc1cncn1Cc1ccccc1`?
Answer: IC50 ([1]; read-out: IC50): 0.286 µM; IC50 ([2]; read-out: IC50): 0.181 µM

Question: Which results are given for `c1ccc(Cn2ccnc2)cc1` [BENZYLIMIDAZOLE]?
Answer: IC50 ([1]; read-out: IC50): 1.8 µM; IC50 ([2]; read-out: IC50): 0.709 µM

Question: Which IC50 ([1]; read-out: IC50) does the source give for `CCOC(=O)c1cncn1[C@H](C)c1ccccc1` [ETOMIDATE] here?
Answer: 0.0017 µM
